STAT1 act-1 – STAT1 signaling activators, primary screen, cell-based, HTS, luciferase reporter; AID 932, 2007; activation (% of control), % at 5.5 µM; NIH 3T3 STAT1-luciferase reporter, IFN-gamma, luminescence; 100% = IFN-gamma alone, no compound; actives 2.6% (n = 200,000);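 active = activation above the screen-wide mean activation plus 3 SD, cut at about 130% in these data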
APP 5'UTR act – activators of APP 5'UTR luciferase reporter, primary screen, SH-SY5Y cells. SH-SY5Y APP 5'UTR luciferase reporter, luminescence; zero percent = DMSO vehicle wells. activation, % at 2 µM. actives 1% (n = 190,000);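 active = activation above a set limit, based on mean plus 3 SD of controls, cut at about 140% in these data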
Pf gamet viab – late stage P. falciparum gametocyte viability inhibitors, primary screen, ATP luminescence, HTS; P. falciparum stage V gametocytes, 24 h; actives 0.065% (n = 150,000); inhibition, % at 10.9 µM;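 active = inhibition above the mean plus 3 SD of compounds within the control limits, set per campaign, cut at about 38% in these data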
NF-kB expr up – activators of NF-kB expression in neurons, primary screen, cell-based, HTS; human neuronal cells, NF-kB reporter expression; stronger effect = higher value; fold change at 12.5 µM; actives 1.6% (n = 190,000); AID 1239, 2008; in the data active = fold change above about 3.3
STAT1 blocker – STAT1 signaling inhibitors, primary screen, cell-based, HTS, luciferase reporter | NIH 3T3 STAT1-luciferase reporter, IFN-gamma, luminescence | inhibition, % at 5.5 µM | actives 0.35% (n = 200,000);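 active = inhibition above a set limit, the mean inhibition across all tested compounds plus 3 SD, cut at about 34% in these data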
STAT3 act-1 – IL-6 driven STAT3 reporter potentiators, primary screen, U3A cells, luciferase, luminescence, MLSCN library. IL-6 STAT3-luciferase reporter; 100% = signal with IL-6 EC80 alone. activation (% of control), % at 5.6 µM. actives 0.91% (n = 190,000);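 active = activation above the screen-wide mean of compound activation plus 3 SD, cut at about 130% in these data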
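system = STAT3-luciferase reporter U3A cells | reagent = IL-6 stimulus at 33 ng/mL final | timing = 1 h compound pre-exposure, 6 h IL-6 stimulation, 37 °C | measured by = luminescence | evaluation = % activation versus median of IL-6-stimulated wells | control set = IL-6-only wells as 100% reference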
STAT3 act-2 – STAT3 reporter potentiators, retest of hits, confirmation, U3A cells, luciferase, luminescence; shares compounds with STAT3 act-1; IL-6 potentiation; U3A cells lack STAT1; 100 means same as IL-6 alone; potentiation (% of control), % at 5.7 µM; actives 64% (n = 1,200); AID 1267, 2008;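 active = percent activation of the STAT3 luciferase reporter above a set limit taken from the earlier primary screen, cut at about 130% in these data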
NFkB act 2 – NF-kB reporter activators in human cells, counter-screen for STAT3 activator project | actives 11% (n = 1,200) | NF-kappaB reporter activation | shares compounds with STAT3 act-1 | activation (% of control), % at 5.7 µM; in the data active = activation above about 120%;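 also: reporter induced by TNF-alpha stimulation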
STAT1 act-2 – STAT1 reporter activators, IFN-gamma induced, counter-screen for STAT3 activator project, cell-based, NIH 3T3, luciferase luminescence. AID 1318, 2008. activation (% of control), % at 5.7 µM. actives 13% (n = 1,200). shares compounds with STAT3 act-1. NIH 3T3 STAT1-luciferase reporter;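 active = activation above the solvent-only control well mean plus 3 SD, set per screening run, cut at about 120% in these data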
Hits are given with their value; - = inactive; . = no result given. Only some compounds are listed: those with a hit (about 3.9% of all), similar ones and a draw of the others.

SMILES	STAT1 act-1	APP 5'UTR act	Pf gamet viab	NF-kB expr up	STAT1 blocker	STAT3 act-1	STAT3 act-2	NFkB act 2	STAT1 act-2
CCC(=O)N=c1sc2cc(F)cc(F)c2n1C	-	-	.	.	-	140	-	-	139
O=C(Nc1nc2ccccc2s1)C1CCN(S(=O)(=O)c2cc([N+](=O)[O-])ccc2Cl)CC1	.	.	-	.	.	.	.	.	.
COc1cccc(-c2nnc(-c3ccccc3[N+](=O)[O-])o2)c1	.	.	-	.	.	.	.	.	.
COc1cc(C2CC(=O)N(c3ccc(C)cc3)C(=O)C2)cc(OC)c1OC	.	.	-	.	.	.	.	.	.
CCOC(=O)c1c(C)[nH]c(C(=O)OCC(=O)Nc2cc(C)c(Cl)cc2OC)c1C	-	.	.	-	-	142	-	-	-
N#Cc1ccsc1NC(=O)CSc1ncnc2ccccc12	-	-	-	-	-	148	144	-	-
COC(=O)c1ccccc1NC(=O)C1CC(c2ccccc2O)=NO1 (stereo not given)	-	-	.	-	-	-	.	.	.
COc1ccccc1/C=C(/CC(=O)NCc1ccccc1)c1nc2ccccc2s1	-	-	.	-	-	-	.	.	.
CC(C)(C)NC(=O)C(=O)N/N=C/c1ccc(Br)cc1	-	-	.	-	-	-	.	.	.
O=C(CCNc1ccc(Cc2ccncc2)cc1)c1ccc([N+](=O)[O-])cc1	-	-	-	-	-	-	.	.	.
Cc1ccc(/C=N/NC(=O)Cc2c[nH]c3ccccc23)c(C)c1	-	-	.	-	-	142	-	-	-
Cc1ccc(SCC(=O)Nc2nccs2)cc1	-	-	-	-	-	-	.	.	.
CC1=NN(c2ccc(Cl)cc2)C(=O)C1C(c1cccc(O)c1)c1c(C)[nH]n(-c2ccc(Cl)cc2)c1=O (stereo not given)	-	.	.	-	-	146	160	-	-
O=C(CN1CCN(S(=O)(=O)c2ccc3ccccc3c2)CC1)Nc1ccc2c(c1)CCC2	-	-	.	-	-	-	.	.	.
CCOC(CCn1c(SCc2cccc([N+](=O)[O-])c2)nc2ccccc2c1=O)OCC	-	-	-	-	-	-	.	.	.
Cc1ccc(-c2nnn(CC(=O)N(c3ccc4c(c3)OCCO4)C(C(=O)NCC3CCCO3)c3ccc(F)cc3)n2)o1 (stereo not given)	-	-	-	-	-	-	.	.	.
COc1ccc(NC(=O)CSc2nc(C)cs2)c(OC)c1	-	-	-	-	-	-	.	.	.
O=C(Nc1ccccc1O)c1nc(Cl)ccc1Cl	-	-	-	-	-	156	171	-	-
CCOC(=O)c1[nH]c2ccc(OC)cc2c1NC(C)=O	-	-	.	-	-	-	.	.	.
Cc1ccc(S(=O)(=O)N2CCN(C(=O)c3cc4c(C)nn(-c5ccccc5)c4s3)CC2)cc1	-	.	-	-	-	-	.	.	.
CCOc1ccccc1-c1nnc(SCC(=O)NC2CC3CCC2C3)n1CC (stereo not given)	-	-	.	-	-	160	169	127	162
CC1CC(C)CN(C(=O)CSC2=Nc3ccccc3C3=NC(Cc4c[nH]c5ccccc45)C(=O)N23)C1 (stereo not given)	-	-	.	-	-	140.2	-	-	-
COc1ccc(C(C[N+](=O)[O-])c2c(C)[nH]c3ccccc23)cc1OC (stereo not given)	-	-	.	-	-	138	-	-	-
COCCNc1nnc(SCC(=O)c2c[nH]c3ccccc23)s1	-	-	-	-	-	141	136	-	-
COc1ccccc1C(=O)Nc1cc(Cl)ccc1O	-	-	.	-	-	151	162	-	-
SMILES	STAT1 act-1	APP 5'UTR act	Pf gamet viab	NF-kB expr up	STAT1 blocker	STAT3 act-1	STAT3 act-2	NFkB act 2	STAT1 act-2
CCCC(=Nc1ccccc1OC)C1=C(O)CC(c2ccccc2)CC1=O (stereo not given)	-	-	-	-	-	-	.	.	.
O=C1/C(=C\c2ccco2)SC(=S)N1Cc1ccccc1	-	-	-	-	-	168	157	-	-
COc1ccc(C(=O)NNC(=S)NC(=O)c2ccc(OC)cc2)cc1	.	.	-	.	.	.	.	.	.
COc1cc(SC#N)ccc1N=Cc1c(C)[nH]n(-c2ccc(Cl)cc2)c1=O	-	-	-	-	-	144	-	-	-
CCCC(=O)Nc1c(C(=O)OCC)[nH]c2ccccc12	-	-	.	-	-	169	149	-	-
Clc1ccc(SCCOCCN2CCc3ccccc3C2)cc1	-	-	-	-	-	137	-	-	-
Cc1ccc(S(=O)(=O)Nc2cnn(-c3ccccc3)c(=O)c2Cl)cc1	-	-	-	-	-	-	.	.	.
Cc1cc(C)n(-c2ccc(C(=O)NC3CCCCC3)cc2)n1	-	-	-	-	-	-	.	.	.
COc1cc2c(cc1OC)-c1cc(N3CCCc4ccccc43)nc(=O)n1CC2	-	-	-	-	-	149	133	-	-
CCOc1ccccc1C(=O)NN1C(=O)CCC1=O	-	-	-	-	-	143	155	-	-
CC(=O)N1N=C(c2ccccc2O)OC1(C)CC(=O)Nc1ccccc1 (stereo not given)	-	-	-	-	-	139	140	-	-
O=C(O)CC(CN1C(=O)c2ccccc2C1=O)c1ccccc1 (stereo not given)	.	.	-	.	.	.	.	.	.
COc1cccc(CC2(CO)CCCN(Cc3cc4ccccc4[nH]3)C2)c1 (stereo not given)	-	-	.	-	-	147.8	145.2	-	-
COc1ccc2c(c1OC)C(=O)N(c1ccc(C)c(C)c1)C2=O	-	-	.	-	-	-	.	.	.
CCc1ccc(NC(=O)c2cnc3scc(C)n3c2=O)cc1	-	-	.	-	-	154.0	164.6	-	137.8
O=C(c1ccc(Br)cc1)c1coc2ccc(O)cc12	.	.	-	.	.	.	.	.	.
COc1ccc(C)cc1-n1nnnc1SCc1nc2ccccc2s1	-	-	-	-	-	147	144	-	128
CCC(=O)c1c(NCCc2ccccc2)cc(C)oc1=O	-	-	-	-	-	-	.	.	.
c1ccc(-c2cc3ccccc3nc2N2CCCC2)cc1	-	-	-	-	-	136	-	-	-
CCOC(=O)c1cnn(-c2ncnc3sc(CC)cc23)c1N	-	-	.	-	-	144	147	-	-
O=C(Nc1ccc(Cl)cn1)c1ccc(Oc2ccccc2)cc1	.	.	-	.	.	.	.	.	.

Compound activity as filed in PubChem BioAssay.
